Experiments:
[1] = tested on: MDA-MB-231 breast carcinoma cells; test: Wound-healing; format: cell-based; details: wound-healing assay, 20-hour time span, six biological replicates
Outline: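 Scratch-wound migration of MDA-MB-231 breast carcinoma cells followed over 20 h with test compounds (a glycopeptide, a peptide, or heparin) at several concentrations. Migration was scored as relative migration, and the concentration giving maximal inhibition of migration was noted.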

[2] = tested on: integrin; details: ref [3], [20]; cited from earlier work

## heparin
[1]
  concentration at which maximal inhibitory effect on migration is reached: 6 µM
[2]
  integrin binding relative to heparan sulfate (in words): binds more tightly with integrin than heparan sulfate

Source: publication PMC8052682 (Chemical communications (Cambridge, England), 2021)
